Experiments:
CHO [1] = assay: Positive allosteric modulation of mGlu2 receptor in CHO cell membranes at 1 uM preincubated for 30 mins in presence of 4 uM glutamate followed by [35S]GTPgammaS addition and measured after 30 mins by scintillation counting analysis; details: Cricetulus griseus
CHO [2] = assay: Positive allosteric modulation of mGlu2 receptor in CHO cell membranes preincubated for 30 mins in presence of 4 uM glutamate followed by [35S]GTPgammaS addition and measured after 30 mins by scintillation counting analysis relative to control; details: Cricetulus griseus
How it was run: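 EMAX is the % response, given as the median of at least two experiments with standard deviation.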

[3] = Positive allosteric modulation of mGlu2 receptor in CHO cell membranes preincubated for 30 mins in presence of 4 uM glutamate followed by [35S]GTPgammaS addition and measured after 30 mins by scintillation counting analysis; set-up: species or system Cricetulus griseus
How it was run: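 No absolute EC50 was given where the concentration–response curve reached no clear upper plateau.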

[4] = Stability in human liver microsomes assessed as percentage of compound metabolized at 5 uM after 15 mins; type: ADME, Microsome; details: for metabolised at 0.25 h, 5 µM: liver microsomes, read-out: Drug metabolism
[5] = Stability in rat liver microsomes assessed as percentage of compound metabolized at 5 uM after 15 mins; type: ADME, Microsome; details: for metabolised at 0.25 h, 5 µM: liver microsomes, read-out: Drug metabolism
[6] = Drug level in Sprague-Dawley rat plasma at 30 mg/kg, po after 4 hrs; type: ADME, organism-based
How it was run: (§1)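 Single oral dose to male Sprague–Dawley rats (n = 1), given as a suspension in 20% HP-β-CD at pH 7, at 10 or 30 mg/kg. Plasma (ng/mL) and brain (ng/g) levels were taken at 2 and 4 h. Kp is the brain/plasma partition coefficient at 2 h.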

[7] = Brain to plasma permeability coefficient, Kp in Sprague-Dawley rat at 30 mg/kg, po after 2 hrs; type: ADME, organism-based; how it was run: as §1
[8] = Drug concentration in Sprague-Dawley rat brain at 30 mg/kg, po after 4 hrs; type: ADME, organism-based; details: read-out: Drug uptake; how it was run: as §1
[9] = Drug level in Sprague-Dawley rat plasma at 30 mg/kg, po after 2 hrs; type: ADME, organism-based; how it was run: as §1
[10] = Drug concentration in Sprague-Dawley rat brain at 30 mg/kg, po after 2 hrs; type: ADME, organism-based; details: read-out: Drug uptake; how it was run: as §1
[11] = Drug concentration in Sprague-Dawley rat brain at 10 mg/kg, po after 2 hrs; type: ADME, organism-based; details: read-out: Drug uptake; how it was run: as §1
[12] = Drug concentration in Sprague-Dawley rat brain at 10 mg/kg, po after 4 hrs; type: ADME, organism-based; details: for concentration at 4 h: Sprague-Dawley, brain, read-out: Drug uptake; how it was run: as §1
[13] = Drug level in Sprague-Dawley rat plasma at 10 mg/kg, po after 4 hrs; type: ADME, organism-based; how it was run: as §1
[14] = Brain to plasma permeability coefficient, Kp in Sprague-Dawley rat at 10 mg/kg, po after 2 hrs; type: ADME, organism-based; how it was run: as §1
[15] = Drug level in Sprague-Dawley rat plasma at 10 mg/kg, po after 2 hrs; type: ADME, organism-based; how it was run: as §1
MDR1 [16] = assay: Efflux ratio of permeability in pig LLC-PK1 cells transfected with MDR1; type: ADME, cell-based, Sus scrofa
MDR1 [17] = assay: Permeability in pig LLC-PK1 cells transfected with MDR1 gene; type: ADME, cell-based, Sus scrofa; details: read-out: permeability
[18] = molecular target: Adenosine receptor A2b (Homo sapiens) (UniProt P29275); assay: Displacement of radioligand from human adenosine A2B receptor
[19] = microsomes, 0.25 h, 5 µM, BLD = below limit of detection

Chain of Adenosine receptor A2b (Homo sapiens) (P29275 whole entry, looked up): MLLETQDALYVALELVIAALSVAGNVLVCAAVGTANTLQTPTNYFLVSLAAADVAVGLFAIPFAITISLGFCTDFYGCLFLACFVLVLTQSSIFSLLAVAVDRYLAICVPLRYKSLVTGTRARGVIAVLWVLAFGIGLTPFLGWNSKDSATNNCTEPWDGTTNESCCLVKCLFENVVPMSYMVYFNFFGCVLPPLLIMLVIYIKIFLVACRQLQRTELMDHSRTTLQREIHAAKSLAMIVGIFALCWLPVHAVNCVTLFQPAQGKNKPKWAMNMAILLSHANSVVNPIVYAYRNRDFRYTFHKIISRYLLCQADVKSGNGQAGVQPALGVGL

Row | SMILES | EC50 [3] [nM] | metabolised at 0.25 h, 5 µM [4] [%] | metabolised at 0.25 h, 5 µM [5] [%] | Activity (CHO [1]) [%] | Emax (CHO [2]) [%] | other results
1 | O=C1Nc2c(Br)cccc2C12CCN(c1ccc(Cl)nn1)CC2 | 3090 | – | – | 9 | 65 | –
2 | O=C1Nc2ccccc2C12CCN(c1ccc(Cl)nn1)CC2 | – | 45 | 95 | 24 | 217 | –
3 | O=C1Nc2ccc(Br)cc2C12CCN(c1cccnn1)CC2 | – | – | – | 7 | 141 | –
4 | FC(F)(F)c1cccc(C2CCN(c3ccc(Cl)nn3)CC2)c1 | 2290 | – | – | – | 128 | –
5 | Cc1ccc(N2CCC3(CC2)C(=O)Nc2ccc(Br)cc23)nn1 | – | 17 | 69 | 36 | 228 | –
6 | O=C1Nc2ccc(Br)cc2C12CCN(c1ccc(Cl)nn1)CC2 | 1020 | 8 | 25 | 100 | 232 | –
7 | CCOc1cc(N2CC(n3c(=O)[nH]c4ccccc43)C2)ncc1Cl | 270 | 15 | 46 | – | 259 | concentration at 4 h [6]: 5780 ng/mL; Kp at 2 h [7]: 0.36; concentration at 4 h [8]: 2370 ng/g; concentration at 2 h [9]: 5770 ng/mL; concentration at 2 h [10]: 2050 ng/g; efflux ratio (MDR1 [16]): 1.18; Papp (MDR1 [17]): 13 ×10⁻⁶ cm/s
8 | O=C1Nc2ccc(Br)cc2C12CCN(c1ccc(C(F)(F)F)nn1)CC2 | 400 | 4 | 20 | 46 | 53 | –
9 | O=C1Nc2cccc(Br)c2C12CCN(c1ccc(Cl)nn1)CC2 | – | – | – | 31 | 108 | –
10 | O=C1Nc2cc(Br)ccc2C12CCN(c1ccc(Cl)nn1)CC2 | – | – | – | 76 | 183 | –
11 | CC(C)(C)OC(=O)N1CCC2(CC1)C(=O)Nc1ccc(Br)cc12 | 10000 | – | – | – | 120 | –
12 | CCNc1cc(N2CC(n3c(=O)[nH]c4ccccc43)C2)ncc1Cl | 120 | 27 | 88 | – | 381 | –
13 | CCOc1cc(N2CCC3(CC2)C(=O)Nc2ccc(Br)cc23)nnc1C(F)(F)F | 130 | 9 | 43 | 160 | 216 | concentration at 2 h [11]: 310 ng/g; concentration at 4 h [12]: 290 ng/g; concentration at 4 h [13]: 220 ng/mL; IC50 [18]: 790 nM; Kp at 2 h [14]: 1.4; concentration at 2 h [15]: 260 ng/mL

The next lines start with results.

Row | EC50 [3] [nM] | metabolised at 0.25 h, 5 µM [4] [%] | metabolised at 0.25 h, 5 µM [5] [%] | SMILES | Activity (CHO [1]) [%] | Emax (CHO [2]) [%] | other results
14 | 1000 | 8 | 76 | O=C1Nc2ccc(Cl)cc2C12CCN(c1ccc(Cl)nn1)CC2 | 80 | 187 | –
15 | 280 | 0 | 23 | CCNc1cc(N2CC(n3c(=O)[nH]c4ccccc43)C2)nnc1Cl | – | 291 | concentration at 4 h [6]: 842 ng/mL; Kp at 2 h [7]: 0.03; concentration at 4 h [8]: 31 ng/g; concentration at 2 h [9]: 1480 ng/mL; concentration at 2 h [10]: 48 ng/g
16 | 210 | 11 | 58 | CCOc1cc(N2CCC3(CC2)C(=O)Nc2ccc(Br)cc23)nnc1Cl | 203 | 380 | concentration at 2 h [11]: 18 ng/g; Drug uptake ([12]; in vivo, 4 h, BLD = below limit of detection): Bld; concentration at 4 h [13]: 17 ng/mL; Kp at 2 h [14]: 0.37; concentration at 2 h [15]: 49 ng/mL
17 | 240 | 8 | 65 | CCNc1cc(N2CCC3(CC2)C(=O)Nc2ccc(Br)cc23)nnc1Cl | 263 | 394 | –
18 | 230 | 9 | 26 | CCNc1cc(N2CC(n3c(=O)[nH]c4ccc(Br)cc43)C2)nnc1Cl | – | 241 | concentration at 2 h [11]: 18 ng/g; concentration at 4 h [12]: 18 ng/g; concentration at 4 h [13]: 416 ng/mL; Kp at 2 h [14]: 0.07; concentration at 2 h [15]: 254 ng/mL
19 | > 10000 | 7 | 31 | CCOc1ccc(N2CCC3(CC2)C(=O)Nc2ccc(Br)cc23)nn1 | 5 | 52 | –
20 | 150 | – | – | CCOc1nc(N2CC(n3c(=O)[nH]c4cc(C(F)(F)F)ccc43)C2)ncc1Cl | – | 220 | Drug metabolism [4, 19]: Bld; Drug metabolism [5, 19]: Bld
21 | 630 | 45 | 100 | O=C1Nc2ccc(C3CC3)cc2C12CCN(c1ccc(Cl)nn1)CC2 | 105 | 169 | –
22 | – | 11 | 57 | O=C1Nc2ccc(F)cc2C12CCN(c1ccc(Cl)nn1)CC2 | 31 | 184 | –
23 | 80 | 4 | 12 | CCOc1cc(N2CC(n3c(=O)[nH]c4cc(C(F)(F)F)ccc43)C2)ncc1Cl | – | 218 | concentration at 4 h [6]: 5090 ng/mL; Kp at 2 h [7]: 0.14; concentration at 4 h [8]: 996 ng/g; concentration at 2 h [9]: 2660 ng/mL; concentration at 2 h [10]: 371 ng/g; efflux ratio (MDR1 [16]): 1.24; Papp (MDR1 [17]): 9 ×10⁻⁶ cm/s
